Measurements as given in ChEMBL document CHEMBL3861977, “Effects of Oleanane-Type Triterpene Saponins from the Leaves of Eleutherococcus senticosus in an Axonal Outgrowth Assay” (J Nat Prod, 2016).
The source made the active and inactive calls. No cut-off for these calls is given here.

Test system: Cortical neurone
Assay: Inhibition of amyloid beta (25 to 35)-induced neuronal degeneration in ddY mouse embryo cortical neurons assessed as restoration of axonal outgrowth by measuring length of phosphorylated neurofilament-H-positive neurites at 10 uM treated 3 days post amyloid beta (25 to 35) stimulation measured after 4 days by fluorescent microscopic analysis
Assay type: functional
Outline: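 Cortical neurons from E14 ddY mouse embryos, plated on poly-D-lysine (5 μg/mL) in neurobasal medium with 12% horse serum, switched to 2% B-27 medium 3−12 h later, 37 °C, 10% CO2. Day 3: 10 μM Aβ25−35 (pre-aggregated 4 days at 37 °C) for 3 days. Then Aβ removed; 10 μM isolate, 0.1% DMSO vehicle or NGF 10 ng/mL for 4 days. Fixed in 4% PFA, stained for pNF-H and DAPI, pNF-H-positive neurite length measured; 10−79 photos per treatment, Dunnett's test.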

Compound | inhibition
C=C1CC[C@]2(C(=O)O[C@@H]3O[C@H](CO[C@@H]4O[C@H](COC(C)=O)[C@@H](O[C@@H]5O[C@@H](C)[C@H](O)[C@@H](O)[C@H]5O)[C@H](O)[C@H]4O)[C@@H](O)[C@H](O)[C@H]3O)CC[C@]3(C)C(=CC[C@@H]4[C@@]5(C)CC[C@H](O[C@@H]6OC[C@H](O)[C@H](O)[C@H]6O[C@@H]6O[C@H](CO)[C@@H](O)[C@H](O)[C@H]6O)C(C)(C)[C@@H]5CC[C@]43C)[C@@H]2C1 | Active
CC(=O)OC[C@H]1O[C@@H](OC[C@H]2O[C@@H](OC(=O)[C@]34CC[C@@](C)(CO)C[C@H]3C3=CC[C@@H]5[C@@]6(C)CC[C@H](O[C@@H]7OC[C@H](O)[C@H](O)[C@H]7O[C@@H]7O[C@@H](C)[C@H](O)[C@@H](O)[C@H]7O)C(C)(C)[C@@H]6CC[C@@]5(C)[C@]3(C)CC4)[C@H](O)[C@@H](O)[C@@H]2O)[C@H](O)[C@@H](O)[C@@H]1O[C@@H]1O[C@@H](C)[C@H](O)[C@@H](O)[C@H]1O | Active
CC(=O)OC[C@H]1O[C@@H](OC[C@H]2O[C@@H](OC(=O)[C@]34CC[C@@](C)(C(=O)O)C[C@H]3C3=CC[C@@H]5[C@@]6(C)CC[C@H](O[C@@H]7OC[C@H](O)[C@H](O)[C@H]7O[C@@H]7O[C@@H](C)[C@H](O)[C@@H](O)[C@H]7O)C(C)(C)[C@@H]6CC[C@@]5(C)[C@]3(C)CC4)[C@H](O)[C@@H](O)[C@@H]2O)[C@H](O)[C@@H](O)[C@@H]1O[C@@H]1O[C@@H](C)[C@H](O)[C@@H](O)[C@H]1O | Active
C[C@@H]1O[C@@H](O[C@H]2[C@H](O[C@H]3CC[C@]4(C)[C@H]5CC=C6[C@@H]7CC(C)(C)CC[C@]7(C(=O)O[C@@H]7O[C@H](CO[C@@H]8O[C@H](CO)[C@@H](O[C@@H]9O[C@@H](C)[C@H](O)[C@@H](O)[C@H]9O)[C@H](O)[C@H]8O)[C@@H](O)[C@H](O)[C@H]7O)CC[C@@]6(C)[C@]5(C)CC[C@H]4C3(C)C)OC[C@H](O)[C@@H]2O)[C@H](O)[C@H](O)[C@H]1O | Active
C=C1CC[C@]2(C(=O)O[C@@H]3O[C@H](CO[C@@H]4O[C@H](COC(C)=O)[C@@H](O[C@@H]5O[C@@H](C)[C@H](O)[C@@H](O)[C@H]5O)[C@H](O)[C@H]4O)[C@@H](O)[C@H](O)[C@H]3O)CC[C@]3(C)C(=CC[C@@H]4[C@@]5(C)CC[C@H](O[C@@H]6OC[C@H](O)[C@H](O)[C@H]6O[C@@H]6O[C@@H](C)[C@H](O)[C@@H](O)[C@H]6O)C(C)(C)[C@@H]5CC[C@]43C)[C@@H]2C1 | Active
CC(=O)OC[C@H]1O[C@@H](OC[C@H]2O[C@@H](OC(=O)[C@]34CC[C@@](C)(C(=O)O)C[C@H]3C3=CC[C@@H]5[C@@]6(C)CC[C@H](O[C@@H]7OC[C@H](O)[C@H](O)[C@H]7O)C(C)(C)[C@@H]6CC[C@@]5(C)[C@]3(C)CC4)[C@H](O)[C@@H](O)[C@@H]2O)[C@H](O)[C@@H](O)[C@@H]1O[C@@H]1O[C@@H](C)[C@H](O)[C@@H](O)[C@H]1O | Active
CC(=O)OC[C@H]1O[C@@H](OC[C@H]2O[C@@H](OC(=O)[C@]34CCC(C)(C)C[C@H]3C3=CC[C@@H]5[C@@]6(C)CC[C@H](O[C@@H]7OC[C@H](O)[C@H](O)[C@H]7O[C@@H]7O[C@H](CO)[C@@H](O)[C@H](O)[C@H]7O)C(C)(C)[C@@H]6CC[C@@]5(C)[C@]3(C)CC4)[C@H](O)[C@@H](O)[C@@H]2O)[C@H](O)[C@@H](O)[C@@H]1O[C@@H]1O[C@@H](C)[C@H](O)[C@@H](O)[C@H]1O | Active
C=C1CC[C@]2(C(=O)O[C@@H]3O[C@H](CO[C@@H]4O[C@H](COC(C)=O)[C@@H](O[C@@H]5O[C@@H](C)[C@H](O)[C@@H](O)[C@H]5O)[C@H](O)[C@H]4O)[C@@H](O)[C@H](O)[C@H]3O)CC[C@]3(C)C(=CC[C@@H]4[C@@]5(C)CC[C@H](O[C@@H]6OC[C@H](O)[C@H](O)[C@H]6O)C(C)(C)[C@@H]5CC[C@]43C)[C@@H]2C1 | Active
C[C@@H]1O[C@@H](O[C@H]2[C@H](O)[C@@H](O)[C@H](OC[C@H]3O[C@@H](OC(=O)[C@]45CCC(C)(C)C[C@H]4C4=CC[C@@H]6[C@@]7(C)CC[C@H](O[C@@H]8OC[C@H](O)[C@H](O)[C@H]8O)C(C)(C)[C@@H]7CC[C@@]6(C)[C@]4(C)CC5)[C@H](O)[C@@H](O)[C@@H]3O)O[C@@H]2CO)[C@H](O)[C@H](O)[C@H]1O | Active
C[C@@H]1O[C@@H](O[C@H]2[C@H](O[C@H]3CC[C@]4(C)[C@H]5CC=C6[C@@H]7C[C@](C)(C=O)CC[C@]7(C(=O)O[C@@H]7O[C@H](CO[C@@H]8O[C@H](CO)[C@@H](O[C@@H]9O[C@@H](C)[C@H](O)[C@@H](O)[C@H]9O)[C@H](O)[C@H]8O)[C@@H](O)[C@H](O)[C@H]7O)CC[C@@]6(C)[C@]5(C)CC[C@H]4C3(C)C)OC[C@H](O)[C@@H]2O)[C@H](O)[C@H](O)[C@H]1O | Active
C=C1CC[C@]2(C(=O)O[C@@H]3O[C@H](CO[C@@H]4O[C@H](CO)[C@@H](O[C@@H]5O[C@@H](C)[C@H](O)[C@@H](O)[C@H]5O)[C@H](O)[C@H]4O)[C@@H](O)[C@H](O)[C@H]3O)CC[C@]3(C)C(=CC[C@@H]4[C@@]5(C)CC[C@H](O[C@@H]6OC[C@H](O)[C@H](O)[C@H]6O[C@@H]6O[C@@H](C)[C@H](O)[C@@H](O)[C@H]6O)C(C)(C)[C@@H]5CC[C@]43C)[C@@H]2C1 | Active
CC(=O)OC[C@H]1O[C@@H](OC[C@H]2O[C@@H](OC(=O)[C@]34CCC(C)(C)C[C@H]3C3=CC[C@@H]5[C@@]6(C)CC[C@H](O[C@@H]7OC[C@H](O)[C@H](O)[C@H]7O[C@@H]7O[C@@H](C)[C@H](O)[C@@H](O)[C@H]7O)C(C)(C)[C@@H]6CC[C@@]5(C)[C@]3(C)CC4)[C@H](O)[C@@H](O)[C@@H]2O)[C@H](O)[C@@H](O)[C@@H]1O[C@@H]1O[C@@H](C)[C@H](O)[C@@H](O)[C@H]1O | Active
CC(=O)OC[C@H]1O[C@@H](OC[C@H]2O[C@@H](OC(=O)[C@]34CC[C@@](C)(C=O)C[C@H]3C3=CC[C@@H]5[C@@]6(C)CC[C@H](O[C@@H]7OC[C@H](O)[C@H](O)[C@H]7O[C@@H]7O[C@@H](C)[C@H](O)[C@@H](O)[C@H]7O)C(C)(C)[C@@H]6CC[C@@]5(C)[C@]3(C)CC4)[C@H](O)[C@@H](O)[C@@H]2O)[C@H](O)[C@@H](O)[C@@H]1O[C@@H]1O[C@@H](C)[C@H](O)[C@@H](O)[C@H]1O | Active
C[C@@H]1O[C@@H](O[C@H]2[C@H](O[C@H]3CC[C@@]4(C)[C@@H](CC[C@]5(C)[C@@H]4CC=C4[C@@H]6CC(C)(C)CC[C@]6(C(=O)O[C@@H]6O[C@H](CO[C@@H]7O[C@H](CO)[C@@H](O[C@@H]8O[C@@H](C)[C@H](O)[C@@H](O)[C@H]8O)[C@H](O)[C@H]7O)[C@@H](O)[C@H](O)[C@H]6O)CC[C@]45C)[C@]3(C)CO)OC[C@H](O)[C@@H]2O)[C@H](O)[C@H](O)[C@H]1O | Active
C[C@@H]1O[C@@H](O[C@H]2[C@H](O)[C@@H](O)[C@H](OC[C@H]3O[C@@H](OC(=O)[C@]45CC[C@@](C)(C=O)C[C@H]4C4=CC[C@@H]6[C@@]7(C)CC[C@H](O[C@@H]8OC[C@H](O)[C@H](O)[C@H]8O)C(C)(C)[C@@H]7CC[C@@]6(C)[C@]4(C)CC5)[C@H](O)[C@@H](O)[C@@H]3O)O[C@@H]2CO)[C@H](O)[C@H](O)[C@H]1O | Active
C[C@@H]1O[C@@H](O[C@H]2[C@H](O)[C@@H](O)[C@H](OC[C@H]3O[C@@H](OC(=O)[C@]45CCC(C)(C)C[C@H]4C4=CC[C@@H]6[C@@]7(C)CC[C@H](O[C@@H]8OC[C@H](O)[C@H](O[C@@H]9O[C@H](CO)[C@@H](O)[C@H](O)[C@H]9O)[C@H]8O)C(C)(C)[C@@H]7CC[C@@]6(C)[C@]4(C)C[C@@H]5O)[C@H](O)[C@@H](O)[C@@H]3O)O[C@@H]2CO)[C@H](O)[C@H](O)[C@H]1O | Active
